5 compounds from ChEMBL document CHEMBL1123030, “N-(Aminoalkyl)imide antineoplastic agents. Synthesis and biological activity” (J Med Chem, 1985) can be followed below.

Data set [1] can be described thus: Cytotoxic activity against human colon adenocarcinoma in vitro. In kind it is functional.
Data set [2] deals with L1210. Kind of data set: Cytotoxic activity against L1210 leukemia in vitro. In kind it is functional, Mus musculus.
For data set [3], the system named is Mus musculus. In words: Compound was evaluated for inhibitory activity in vivo against P388 leukemia cells in mice at a dose of 60 mg/kg upon intraperitoneal administration. In kind it is functional. The gist of the method: (§1)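 Tumor source was ascites fluid implanted into BDF₁ mice. Tumor inoculation and drug dosing were both intraperitoneal, given once daily for 5 days (q1d × 5). Screening and data interpretation followed the general NCI protocol.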

Data set [4] concerns P388. In words: Inhibitory activity in vivo against P388 leukemia cells in mice at a dose of 12.5 mg/kg upon intraperitoneal administration. In kind it is functional, Mus musculus. The gist of the method: as §1
For data set [5], the system named is Mus musculus. Kind of data set: Compound was evaluated for inhibitory activity in vivo against P388 leukemia cells in mice at a dose of 30 mg/kg upon intraperitoneal administration. In kind it is functional. An outline of the steps:
as §1

Data set [6] has as its system Mus musculus. Kind of data set: Compound was evaluated for inhibitory activity in vivo against P388 leukemia cells in mice at a dose of 15 mg/kg upon intraperitoneal administration. In kind it is functional. The gist of the method: as §1
For data set [7], the system named is L1210 leukemia (Mus musculus). Kind of data set: Compound was evaluated for inhibitory activity against L1210 leukemia in mice at a dose of 50 mg/kg upon intraperitoneal administration.
Data set [8] deals with Mus musculus. In words: Compound was evaluated for inhibitory activity in vivo against P388 leukemia cells in mice at a dose of 120 mg/kg upon intraperitoneal administration. In kind it is functional. An outline of the steps: as §1
Data set [9] relates to Mus musculus. In words: Compound was evaluated for inhibitory activity in vivo against P388 leukemia cells in mice at a dose of 240 mg/kg upon intraperitoneal administration. In kind it is functional. An outline of the steps: as §1
In data set [10] the test system is Mus musculus. In words: Compound was evaluated for inhibitory activity in vivo against P388 leukemia cells in mice at a dose of 7.5 mg/kg upon intraperitoneal administration. In kind it is functional. The gist of the method: as §1
Data set [11] has as its system Mus musculus. Kind of data set: Compound was evaluated for inhibitory activity in vivo against P388 leukemia cells in mice at a dose of 3.75 mg/kg upon intraperitoneal administration. In kind it is functional. An outline of the steps:
as §1

Data set [12] can be described thus: Compound was tested for cytotoxic activity against human colon adenocarcinoma in vitro; IA means Inactive.
Data set [13] relates to L1210. Kind of data set: Compound was tested for cytotoxic activity against L1210 leukemia in vitro; IA means Inactive. To be noted: Mus musculus. In kind it is functional, cell-based.
The subject of data set [14] is P388. Kind of data set: Inhibitory activity in vivo against P388 leukemia cells in mice at a dose of 50 mg/kg upon intraperitoneal administration. In kind it is functional, Mus musculus. The gist of the method:
as §1

The test system of data set [15] is P388. Kind of data set: Inhibitory activity in vivo against P388 leukemia cells in mice at a dose of 100 mg/kg upon intraperitoneal administration. In kind it is functional, Mus musculus. An outline of the steps: as §1
The test system of data set [16] is P388. In words: Inhibitory activity in vivo against P388 leukemia cells in mice at a dose of 25 mg/kg upon intraperitoneal administration. In kind it is functional, Mus musculus. An outline of the steps:
as §1

Data set [17] relates to Mus musculus. In words: Compound was evaluated for inhibitory activity in vivo against P388 leukemia cells in mice at a dose of 0.39 mg/kg upon intraperitoneal administration. In kind it is functional. An outline of the steps:
as §1

Data set [18] has as its system Mus musculus. Kind of data set: Compound was evaluated for inhibitory activity in vivo against P388 leukemia cells in mice at a dose of 0.78 mg/kg upon intraperitoneal administration. In kind it is functional. An outline of the steps: as §1
In data set [19] the test system is Mus musculus. In words: Compound was evaluated for inhibitory activity in vivo against P388 leukemia cells in mice at a dose of 1.56 mg/kg upon intraperitoneal administration. In kind it is functional. The gist of the method: as §1
Data set [20] relates to Mus musculus. Kind of data set: Compound was evaluated for inhibitory activity in vivo against P388 leukemia cells in mice at a dose of 3.12 mg/kg upon intraperitoneal administration. In kind it is functional. An outline of the steps:
as §1

SMILES strings stand for the structures. Calls of active or inactive are those of the source. The calls are words filed in the database; no cut-off is given here.

Regarding `Cl.Nc1cc2c3c(cc(N)cc3c1)C(=O)N(CCN1CCCCC1)C2=O`, the Cytotoxic concentration worked out at 1270 nM in [1] and 1390 nM in the data set with L1210 [2]. The T/C was 191 with Mus musculus [3]; 119 in the data set on P388 [4]; 142 with Mus musculus [5]; 136 in the data set on Mus musculus [6]; 145 in data set [7].
`O=C1c2cc([N+](=O)[O-])cc3cc([N+](=O)[O-])cc(c23)C(=O)N1CCNCCO.O=S(=O)(O)O`: the results for the Cytotoxic concentration (in data set [1]; with L1210 [2]) were 1250 nM and 431 nM, respectively. Moreover, the T/C in the data set on Mus musculus [3] is given as 123; in the data set with Mus musculus [5] it was 118; in the data set with Mus musculus [8], 123; in the data set with Mus musculus [9], 132.
Take `CN(C)CCN1C(=O)c2cc(N)cc3cc(N)cc(c23)C1=O.Cl.Cl.Cl`: the results for the Cytotoxic concentration (in data set [1]; in the data set on L1210 [2]) were 677 nM and 337 nM, respectively. Also, the T/C is recorded as 188 in the data set on Mus musculus [3], 163 with Mus musculus [10], 163 in the data set with Mus musculus [6] and 125 in the data set with Mus musculus [11].
For `O=C1c2cc([N+](=O)[O-])cc3cc([N+](=O)[O-])cc(c23)C(=O)N1c1nncs1`, the Cytotoxic concentration entry in [12] is on record as “Not Active”. The Cytotoxic concentration result in the data set on L1210 [13] was “inactive”. For the same compound, the T/C amounted to 127 with P388 [14], 137 with P388 [15], 91 in the data set with P388 [4] and 119 in the data set with P388 [16].
`Cl.O=C1c2cc([N+](=O)[O-])cc3cc([N+](=O)[O-])cc(c23)C(=O)N1CCN1CCCC1`: the Cytotoxic concentration in data set [1] worked out at 172 nM; with L1210 [2], 82.9 nM. Further, the T/C in the data set with Mus musculus [17] turned out to be 117; in the data set on Mus musculus [18], 126; with Mus musculus [19] it was 138; in the data set with Mus musculus [20], 136.
